Read-outs that look alike come from different tables or passages of the source.

These results are taken from PMC2888972 (Molecular cancer therapeutics, 2009).

In data set [1] the test system is RTC91696 normal. Briefly: Growth inhibition assay. It counts as cell-based, human. To be noted: RTC91696 normal, 48 h, single experiments; for efficacy (maximum growth inhibition observed): 1 to 12.5 µmol/L; for EC50: read-out: potency (EC50, concentration needed to induce half maximal efficacy).
The test system of data set [2] is 786-O cancer. The experiment in a line: Growth inhibition assay. As to conditions: for efficacy (maximum growth inhibition observed): 48 h, 1 to 12.5 µmol/L; for EC50: read-out: potency (EC50, concentration needed to induce half maximal efficacy), 48 h. The data set is classed as cell-based, human. The method, boiled down:
(§1)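 Stock is 0.01 mol/L in DMSO, kept at −20°C under subdued light. Cells get 1–12.5 µmol/L or equal-volume DMSO, in triplicate, for 48 h. Growth index is mean treated OD over mean control OD, plotted against concentration. Maximal inhibition comes by nonlinear regression from plots of 2–3 independent experiments.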

Data set [3] relates to Caki-1 cancer. Briefly: Growth inhibition assay. It counts as cell-based, human. As to conditions: for efficacy (maximum growth inhibition observed): 1 to 12.5 µmol/L; for EC50: read-out: potency (EC50, concentration needed to induce half maximal efficacy). The method, boiled down: as §1
Data set [4] concerns HK-2 normal. Briefly: Growth inhibition assay. The data set is classed as cell-based, human. To be noted: 48 h; for efficacy (maximum growth inhibition observed): 1 to 12.5 µmol/L; for EC50: read-out: potency (EC50, concentration needed to induce half maximal efficacy). The method, boiled down: as §1
The subject of data set [5] is WP2 uvrA. The experiment in a line: Bacterial mutation.
The subject of data set [6] is TA1535. The experiment in a line: Bacterial mutation.
Data set [7] has as its system TA98. The experiment in a line: Bacterial mutation. To be noted: positive control 1 µg/plate, −S9.
In data set [8] the test system is TA100. Briefly: Bacterial mutation. To be noted: positive control 0.5 µg/plate, −S9.
The mark [9] stands for this setting: positive control 0.5 µg/plate, −S9.

With `COC(=O)c1ccc(NC(=S)Nc2ccc3c(c2)C(C)(C)CC(C)(C)S3)cc1` [SHetD4], the “efficacy (maximum growth inhibition observed)” value is on record as 37.74% ± 6.61% in data set [1]; 44.55% ± 17.56% in data set [2]; 38.67% ± 1.50% in data set [3] (Caki-1 cancer, 48 h); 43.67% ± 0.44% in data set [4] (HK-2 normal). In addition, the EC50 is 5.36 ± 0.6 µM in data set [1]; 5.08 ± 0.71 µM in data set [2]; 7.56 ± 0.15 µM in data set [3] (Caki-1 cancer, 48 h); 7.42 ± 0.2 µM in data set [4] (HK-2 normal).
Regarding `Nc1ccc2cc3ccccc3cc2c1` [2AA, reference compound], the “number of revertant colonies, Mean” value in data set [5] (setting [9]) is recorded as 594; in data set [5] (positive control 15 µg/plate, +S9), 145; in data set [6] (positive control 5 µg/plate, +S9), 324.
With `CC1(C)CC(C)(C)c2cc(NC(=O)Nc3ccc([N+](=O)[O-])cc3)ccc2S1` [SHetC2], the “efficacy (maximum growth inhibition observed)” value in data set [1] was 52.31% ± 7.38%; in data set [2] it was 78.53% ± 6.11%; in data set [3] (Caki-1 cancer, 48 h), 85.71% ± 4.53%; in data set [4] (HK-2 normal) it was 52.67% ± 1.84%. Moreover, the EC50 in data set [1] was 7.67 ± 0.49 µM; in data set [2], 7.48 ± 0.34 µM; in data set [3] (Caki-1 cancer, 48 h) it was 4.91 ± 0.29 µM; in data set [4] (HK-2 normal) it was 4.47 ± 0.49 µM.
On to `COC(=O)c1cccc(NC(=S)Nc2ccc3c(c2)C(C)(C)CC(C)(C)S3)c1` [SHetD5], for which the “efficacy (maximum growth inhibition observed)” value in data set [2] is listed as 41.80% ± 16.91%; in data set [3] (Caki-1 cancer, 48 h), 34.10% ± 1.20%; in data set [4] (HK-2 normal), 47.97% ± 1.00%. The EC50 in data set [2] amounted to 5.14 ± 0.7 µM; in data set [3] (Caki-1 cancer, 48 h), 7.22 ± 0.25 µM; in data set [4] (HK-2 normal), 4.96 ± 0.25 µM.
Regarding `O=[N+]([O-])c1ccc2c(c1)Cc1ccccc1-2` [2NF, reference compound], the “number of revertant colonies, Mean” value in data set [7] was found to be 108.
For the compound `[N-]=[N+]=[N-].[Na+]` [NaAZ, reference compound], the “number of revertant colonies, Mean” value in data set [8] was 511; in data set [6] (setting [9]) it was 304.
For the compound `COC(=O)c1ccc(NC(=O)Nc2ccc3c(c2)C(C)(C)CC(C)(C)S3)cc1` [SHetD3], the “efficacy (maximum growth inhibition observed)” value was 46.27% ± 0.95% in data set [1]; 61.52% ± 1.44% in data set [2]; 56.99% ± 12.12% in data set [3] (Caki-1 cancer, 48 h); 26.37% ± 0.22% in data set [4] (HK-2 normal). In addition, the EC50 was found to be 9.42 ± 0.43 µM in data set [1]; 7.15 ± 0.81 µM in data set [2]; 7.14 ± 0.22 µM in data set [3] (Caki-1 cancer, 48 h); 6.91 ± 0.66 µM in data set [4] (HK-2 normal).
With `CC1=C(/C=C/C(C)=C/C=C/C(C)=C/C(=O)O)C(C)(C)CCC1` [t-RA, trans-retinoic acid, reference compound], the “efficacy (maximum growth inhibition observed)” value in data set [2] is 0.00% ± 1.43%; in data set [3] (Caki-1 cancer, 48 h) it was 6.46% ± 9.40%; in data set [4] (HK-2 normal), 15.81% ± 0.47%. For the same compound, the EC50 is 4.64 ± 1.14 µM in data set [3] (Homo sapiens, CAKI-1, 48 h) and 6.28 ± 2.19 µM in data set [4] (Homo sapiens).
For `CCOC(=O)c1ccc(NC(=O)Nc2ccc3c(c2)C(C)(C)CC(C)(C)S3)cc1` [SHetA4], the “efficacy (maximum growth inhibition observed)” value in data set [1] is given as 39.67% ± 2.52%; in data set [2], 45.04% ± 4.80%; in data set [3] (Caki-1 cancer, 48 h) it was 68.92% ± 6.94%; in data set [4] (HK-2 normal), 26.35% ± 0.80%. Further, the EC50 stood at 7.55 ± 0.51 µM in data set [1]; 2.56 ± 0.34 µM in data set [2]; 5.07 ± 0.15 µM in data set [3] (Caki-1 cancer, 48 h); 5.19 ± 0.25 µM in data set [4] (HK-2 normal).
